Measured values published in ChEMBL document CHEMBL2202981, “Synthesis and cytotoxicity evaluation of highly functionalized pyranochromenes and pyranopyrans” (Bioorg Med Chem Lett, 2012).

Key:
Type in all cases: functional, cell-based
[1] = tested on: MCF7; assay: Cytotoxicity against human MCF7 cells by MTT assay
In short: (§1)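 MTT assay on four human tumour lines: A549 (alveolar adenocarcinoma epithelial), HeLa (cervical cancer), MDA-MB-231 and MCF7 (breast adenocarcinoma). Dose-response curves were plotted from absorbance data, and IC50 was calculated from them. Each value is the average of two independent experiments.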

[2] = tested on: A549; assay: Cytotoxicity against human A549 cells by MTT assay
[3] = tested on: HeLa; assay: Cytotoxicity against human HeLa cells by MTT assay; in short: as §1
[4] = tested on: MDA-MB-231; assay: Cytotoxicity against human MDA-MB-231 cells by MTT assay; in short: as §1
[5] = Homo sapiens, MCF7, read-out: IC50
[6] = Homo sapiens, HeLa, read-out: IC50
[7] = Homo sapiens, MDA-MB-231, read-out: IC50
[8] = Homo sapiens, A549, read-out: IC50

Row | Structure (SMILES) | IC50 ([1]; mcf7) | IC50 ([2]; a549) | IC50 ([3]; hela) | IC50 ([4]; mda-mb-231) | IC50 [1, 5] [µM] | IC50 [3, 6] [µM] | IC50 [4, 7] [µM] | IC50 [2, 8] [µM]
1 | CCOC(=O)C1C(c2ccc(C)cc2)c2oc(CO)cc(=O)c2OC1(O)C(F)(F)F (racemic) | Not Active | Not Active | Not Active | Not Active | – | – | – | –
2 | CCOC(=O)C1C(c2ccc(F)cc2)c2c(c3cc(F)ccc3oc2=O)OC1(O)C(F)(F)F (racemic) | Not Active | Not Active | Not Active | Not Active | – | – | – | –
3 | CCOC(=O)C1C(c2ccc(F)cc2)c2c(c3ccccc3oc2=O)OC1(O)C(F)(F)F (racemic) | – | Not Active | – | – | 7.67 | 11 | 11.3 | –
4 | CCOC(=O)C1C(c2ccc(C#N)cc2)c2c(c3cc(F)ccc3oc2=O)OC1(O)C(F)(F)F (racemic) | Not Active | Not Active | Not Active | Not Active | – | – | – | –
5 | CCOC(=O)C1C(c2ccc(O)cc2)c2c(c3cc(F)ccc3oc2=O)OC1(O)C(F)(F)F (racemic) | – | – | – | – | 6.54 | 11.5 | 6.61 | 33.9
6 | CCOC(=O)C1C(c2ccc(OC)cc2)c2oc(CO)cc(=O)c2OC1(O)C(F)(F)F (racemic) | Not Active | Not Active | Not Active | Not Active | – | – | – | –
7 | CCOC(=O)C1C(c2ccc(O)cc2)c2c(c3ccccc3oc2=O)OC1(O)C(F)(F)F (racemic) | Not Active | Not Active | Not Active | Not Active | – | – | – | –
8 | CCOC(=O)C1C(c2ccc(O)cc2)c2oc(CO)cc(=O)c2OC1(O)C(F)(F)F (racemic) | Not Active | Not Active | Not Active | Not Active | – | – | – | –
9 | CCOC(=O)C1C(c2ccc(C(C)C)cc2)c2c(c3ccccc3oc2=O)OC1(O)C(F)(F)F (racemic) | Not Active | Not Active | Not Active | Not Active | – | – | – | –
10 | COc1cccc2c1C(=O)c1c(O)c3c(c(O)c1C2=O)C[C@@](O)(C(=O)CO)C[C@@H]3O[C@H]1C[C@H](N)[C@H](O)[C@H](C)O1 [DOXORUBICIN] | – | – | – | – | – | < 1 | < 1 | –
11 | CCOC(=O)C1C(c2ccc(O)c(OC)c2)c2c(c3ccccc3oc2=O)OC1(O)C(F)(F)F (racemic) | Not Active | Not Active | Not Active | Not Active | – | – | – | –
12 | CCOC(=O)C1C(c2ccc(OC)c(OC)c2)c2c(c3ccccc3oc2=O)OC1(O)C(F)(F)F (racemic) | – | – | – | – | 53.9 | 87 | 7.71 | 34.3
13 | CCOC(=O)C1C(c2ccc([N+](=O)[O-])cc2)c2c(c3cc(F)ccc3oc2=O)OC1(O)C(F)(F)F (racemic) | Not Active | Not Active | Not Active | Not Active | – | – | – | –
14 | CCOC(=O)C1C(c2ccc(C#N)cc2)c2c(c3ccccc3oc2=O)OC1(O)C(F)(F)F (racemic) | Not Active | Not Active | Not Active | Not Active | – | – | – | –
15 | CCOC(=O)C1C(c2cccnc2)c2c(c3ccccc3oc2=O)OC1(O)C(F)(F)F (racemic) | Not Active | Not Active | Not Active | Not Active | – | – | – | –
16 | CCOC(=O)C1C(c2ccc(OC)cc2)c2c(c3ccccc3oc2=O)OC1(O)C(F)(F)F (racemic) | – | – | – | – | 71.7 | 11.2 | 2.2 | 82.4
